Measured values taken from ChEMBL document CHEMBL4354813, “Design, Synthesis, and Pharmacological Evaluation of Potent Positive Allosteric Modulators of the Glucagon-like Peptide-1 Receptor (GLP-1R)” (J Med Chem, 2020).
Active and inactive are the calls of the source. The rule behind the calls is not given here.

Tests used:
[1] = molecular target: Glucagon receptor (Homo sapiens) (UniProt P47871); assay: Positive allosteric modulator activity at human GCGR expressed in PSC-HEK293 cells assessed as potentiation of GLP-1(9-36)NH2-induced cAMP accumulation incubated for 30 mins by HTRF cAMP assay relative to control; assay type: functional, cell-based
[2] = molecular target: T1, Glucagon-like peptide 1 receptor (Homo sapiens, UniProt P43220); assay: Positive allosteric modulator activity at human GLP-1R expressed in PSC-HEK293 cells assessed as potentiation of GLP-1(7-36)NH2-induced cAMP accumulation incubated for 30 mins by HTRF cAMP assay relative to control; assay type: functional, cell-based
[3] = molecular target: T1, Glucagon-like peptide 1 receptor; assay: Activity at human GLP-1R expressed in PSC-HEK293 cells incubated for 30 mins by HTRF cAMP assay; assay type: functional, cell-based
[4] = tested on: HEK293; assay: Effect on cAMP accumulation in parental HEK293 cells incubated for 30 mins by HTRF cAMP assay; assay type: functional, cell-based; conditions: Homo sapiens
[5] = molecular target: T1, Glucagon-like peptide 1 receptor; assay: Positive allosteric modulator activity at GLP-1R in human 1.1B4 cells in presence of EC20 level of GLP1(9-36)NH2 incubated for 30 mins by HTRF cAMP assay; assay type: functional, cell-based; conditions: read-out: EC50
Outline: (§1)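 Human pancreatic β-cell line 1.1B4, 20,000 cells/well cultured overnight, washed twice; compound concentration-response with fixed 10 nM GLP1(9-36)NH2, 30 min. cAMP by HTRF 665/620 ratio, normalised to buffer (1x HBSS, 0.1% BSA, 1 mM IBMX; 0%) and GLP-1(7-36)NH2 (100%); 4-parameter logistic fit.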

[6] = molecular target: Glucagon receptor (Homo sapiens) (UniProt P47871); assay: Activity at human GCGR expressed in PSC-HEK293 cells incubated for 30 mins by HTRF cAMP assay; assay type: functional, cell-based
[7] = molecular target: T2, Glucagon-like peptide 1 receptor (Mus musculus) (UniProt O35659); assay: Inhibition of 15 mM glucose-mediated increase in intracellular Ca2+ level in mouse MIN6-c4 cells at 0.12 to 30 uM by FLIPR assay relative to control; assay type: functional, cell-based
T2 sequence (whole entry): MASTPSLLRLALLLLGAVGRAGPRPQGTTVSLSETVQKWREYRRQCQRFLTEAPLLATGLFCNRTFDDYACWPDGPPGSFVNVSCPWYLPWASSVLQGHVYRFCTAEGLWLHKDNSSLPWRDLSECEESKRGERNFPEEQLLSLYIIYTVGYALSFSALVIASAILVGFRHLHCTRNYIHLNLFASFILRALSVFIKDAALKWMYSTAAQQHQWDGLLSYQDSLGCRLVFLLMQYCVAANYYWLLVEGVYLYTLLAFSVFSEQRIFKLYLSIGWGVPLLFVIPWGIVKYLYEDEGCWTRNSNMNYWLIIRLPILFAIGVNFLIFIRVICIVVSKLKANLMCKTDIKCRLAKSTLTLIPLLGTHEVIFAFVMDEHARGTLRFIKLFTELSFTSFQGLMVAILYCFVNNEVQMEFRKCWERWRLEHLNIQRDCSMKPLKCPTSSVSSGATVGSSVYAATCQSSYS

[8] = molecular target: T1, Glucagon-like peptide 1 receptor; assay: Positive allosteric modulator activity at human GLP-1R expressed in PSC-HEK293 cells assessed as potentiation of cAMP accumulation incubated for 30 mins by HTRF cAMP assay
[9] = molecular target: T1, Glucagon-like peptide 1 receptor; assay: Positive allosteric modulator activity at human GLP-1R expressed in PSC-HEK293 cells in presence of EC20 level of GLP1(9-36)NH2 incubated for 30 mins by HTRF cAMP assay; assay type: functional, cell-based
Outline: (§2)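 Thaw-and-use PSC-HEK293 cells stably expressing human GLP-1R, 2000 cells/well in HBSS/20 mM HEPES/0.1% BSA with 2 mM IBMX. Enhancer format: compound dose-response plus fixed EC20 GLP1(9-36)NH2. Shift format: GLP1(9-36)NH2 dose-response plus 10 or 3 μM compound. 30 min at room temperature. EC50 from a 4-parameter logistic fit.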

[10] = molecular target: Vasoactive intestinal polypeptide receptor 2 (Homo sapiens) (UniProt P41587); assay: Activity at human VIPR expressed in PSC-HEK293 cells incubated for 30 mins by HTRF cAMP assay
[11] = molecular target: T2, Glucagon-like peptide 1 receptor (Mus musculus); assay: Positive allosteric modulator activity at GLP-1R in mouse MIN6-c4 cells assessed as effect on glucose-mediated increase in intracellular Ca2+ level by FLIPR assay relative to control; assay type: functional, cell-based
[12] = molecular target: T1, Glucagon-like peptide 1 receptor; assay: Positive allosteric modulator activity at human GLP-1R expressed in PSC-HEK293 cells assessed as potentiation of GLP1(9-36)NH2-induced cAMP accumulation by measuring shift in EC50 of endogenous GLP1(9-36)NH2 at 10 uM incubated for 30 mins by HTRF cAMP assay relative to control; assay type: functional, cell-based
Outline: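 Thawed frozen PSC-HEK293 cells stably expressing human GLP-1R, 2000 cells/well in HBSS/20 mM HEPES/0.1% BSA with 2 mM IBMX. Shift format: GLP1(9-36)NH2 dose-response with compound fixed at 10 or 3 µM; 30 min room temperature; cAMP by HTRF (665/620 nm ratio) after 1 h with lysis reagents; 4-parameter logistic fit; EC50 shift factor derived.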

[13] = molecular target: T1, Glucagon-like peptide 1 receptor; assay: Positive allosteric modulator activity at GLP-1R in human 1.1B4 cells in presence of EC20 level of GLP1(9-36)NH2 incubated for 30 mins by HTRF cAMP assay relative to control; assay type: functional, cell-based; outline: as §1
[14] = molecular target: T1, Glucagon-like peptide 1 receptor; assay: Positive allosteric modulator activity at human GLP-1R expressed in PSC-HEK293 cells in presence of EC20 level of GLP1(9-36)NH2 incubated for 30 mins by HTRF cAMP assay relative to control; assay type: functional, cell-based
Outline: as §2, with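 “temperature. HTRF cAMP read after 1 h lysis (665/620 nm).” for “temperature.”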

[15] = molecular target: T1, Glucagon-like peptide 1 receptor; assay: Positive allosteric modulator activity at human GLP-1R expressed in PSC-HEK293 cells assessed as potentiation of oxyntomodulin-induced cAMP accumulation incubated for 30 mins by HTRF cAMP assay relative to control; assay type: functional, cell-based
Outline: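 Counterscreen in HEK293 cells with recombinant receptor, 2000 cells/well, 2 mM IBMX, 30 min at room temperature. Compound tested with 10 nM oxyntomodulin (GLP-1R cells) or with GLP-1(9-36)NH2 in glucagon-receptor-overexpressing cells. cAMP read by HTRF at 665/620 nm.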

[16] = molecular target: T1, Glucagon-like peptide 1 receptor; assay: Positive allosteric modulator activity at human GLP-1R expressed in PSC-HEK293 cells assessed as potentiation of GLP1(9-36)NH2-induced cAMP accumulation by measuring shift in EC50 of endogenous GLP1(9-36)NH2 at 3 uM incubated for 30 mins by HTRF cAMP assay relative to control; assay type: functional, cell-based
Outline: as §2, with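 “temperature. HTRF cAMP read after 1 h lysis (665/620 nm).” for “temperature.”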

T1 sequence (P43220 whole entry): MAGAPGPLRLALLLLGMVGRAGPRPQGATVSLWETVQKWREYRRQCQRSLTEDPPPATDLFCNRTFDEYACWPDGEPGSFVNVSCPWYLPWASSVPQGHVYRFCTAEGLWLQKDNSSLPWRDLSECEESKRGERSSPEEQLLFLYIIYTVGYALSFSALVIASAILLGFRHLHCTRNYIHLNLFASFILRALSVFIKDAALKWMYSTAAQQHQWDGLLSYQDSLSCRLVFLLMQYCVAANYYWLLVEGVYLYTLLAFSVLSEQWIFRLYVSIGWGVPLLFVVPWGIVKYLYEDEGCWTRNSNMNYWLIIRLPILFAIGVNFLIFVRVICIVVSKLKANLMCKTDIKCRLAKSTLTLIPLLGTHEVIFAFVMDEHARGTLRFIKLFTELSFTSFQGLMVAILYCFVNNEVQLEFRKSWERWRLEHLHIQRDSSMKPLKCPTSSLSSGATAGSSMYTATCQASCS
Chain of Glucagon receptor (Homo sapiens) (P47871 whole entry): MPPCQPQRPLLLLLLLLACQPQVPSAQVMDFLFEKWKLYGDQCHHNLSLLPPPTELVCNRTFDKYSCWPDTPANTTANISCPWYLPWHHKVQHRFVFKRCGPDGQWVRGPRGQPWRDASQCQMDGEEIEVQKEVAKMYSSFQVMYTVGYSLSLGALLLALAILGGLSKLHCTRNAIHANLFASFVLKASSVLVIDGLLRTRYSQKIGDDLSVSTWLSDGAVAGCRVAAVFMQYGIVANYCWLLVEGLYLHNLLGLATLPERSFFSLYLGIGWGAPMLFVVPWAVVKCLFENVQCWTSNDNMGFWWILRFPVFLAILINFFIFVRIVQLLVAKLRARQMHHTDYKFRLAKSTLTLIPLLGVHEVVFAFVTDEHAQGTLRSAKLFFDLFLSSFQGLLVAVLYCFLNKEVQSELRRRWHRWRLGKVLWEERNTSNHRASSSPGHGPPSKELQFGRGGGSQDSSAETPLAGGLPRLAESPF
Chain of Vasoactive intestinal polypeptide receptor 2 (Homo sapiens) (P41587 whole entry, looked up): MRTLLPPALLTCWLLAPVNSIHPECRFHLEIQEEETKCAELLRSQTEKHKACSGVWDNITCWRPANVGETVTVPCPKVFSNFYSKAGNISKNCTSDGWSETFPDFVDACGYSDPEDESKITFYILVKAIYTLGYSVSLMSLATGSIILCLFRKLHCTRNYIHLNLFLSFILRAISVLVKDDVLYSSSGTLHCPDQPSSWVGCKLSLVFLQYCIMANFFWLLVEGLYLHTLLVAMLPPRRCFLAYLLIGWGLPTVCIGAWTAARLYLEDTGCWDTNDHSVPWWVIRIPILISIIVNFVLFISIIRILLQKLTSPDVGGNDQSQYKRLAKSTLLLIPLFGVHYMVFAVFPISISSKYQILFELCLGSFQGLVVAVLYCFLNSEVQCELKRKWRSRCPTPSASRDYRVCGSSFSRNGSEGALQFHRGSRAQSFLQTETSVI

Structure (SMILES) | Activity [1] | Activity [2] | Activity [3] | Activity [4] | EC50 [5] [nM] | Activity [6] | inhibition [7] | Activity [8] | EC50 [9] [nM] | Activity [10] | fold change (FC) [11] | Ratio EC50 [12] | Emax [13] [%] | Emax [14] [%] | Activity [15] | Ratio EC50 [16]
CC(C)(C)OC(=O)n1c2c(c3ccccc31)C[C@H]1C(=O)N3C[C@@H](CC(=O)O)C[C@H]3[C@@H]2N1C(=O)CC1CCC(F)(F)CC1 | inactive | inactive | inactive | inactive | 130 | inactive | inactive | inactive | 5 | inactive | 1.2 | 8190 | 102 | 100 | inactive | 2220
CC(O)CCN1C[C@H]2c3c(c4ccccc4n3C(=O)OC(C)(C)C)C[C@@H](C1=O)N2C(=O)CC1CCC(F)(F)CC1 (some centres not stated) | inactive | inactive | inactive | inactive | 40 | inactive | Active | inactive | 1.5 | inactive | 0.9 | 3140 | 100 | 100 | inactive | 526
